Source: PubChem BioAssay (several laboratories)
The list is not random: actives were taken first. Their share in the collection is about 6.6%.
H69AR inhibit: proliferation blockers of H69AR lung cancer cells, primary screen, cell-based, human, 86K library; H69AR lung tumor viability, ATP luminescence, 72 h; stronger effect = lower value; actives 6% (n = 85,000); AID 598, 2007; viability, % at 10 µM;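 active = viability at or below 40%; inactive = viability above 40%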;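 note: multidrug resistant small cell line overexpressing MRP-1 efflux transporter; 100% = mean luminescence of untreated control wells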
Lung fibro prol: antiproliferative effect on LL 47 fibroblasts – human, LL 47 cells, CellTiter-Glo luminescence, primary screen. viability, % at 10 µM. actives 1.1% (n = 85,000). LL 47 human lung fibroblast viability, ATP luminescence; stronger effect = lower value. AID 719, 2007;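 active = viability at or below 50% in the single dose screen; inactive = viability above 50%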;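 note: compound exposure lasted 72 h before the ATP readout; 100% = median luminescence of untreated cell-only wells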
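Material: human LL 47 lung fibroblast cells; quantity: 1,150 cells/well; medium: IMEM plus 15% FBS; doses: 0.1% DMSO in all compound wells; timing: overnight attachment after seeding, then 72 h compound exposure at 37 °C; detection: CellTiter-Glo luminescence; measure: % viability of median cell-only signal; controls: cell-only wells, no compound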
Jurkat viability: cytotoxicity toward Jurkat T cells, primary screen, cytotoxicity control, cell-based, Jurkat E6.1, 60K MLSMR library. Jurkat E6.1 viability, ATP luminescence, 48 h. inhibition, % at 4 µM. actives 1.2% (n = 56,000);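 active = inhibition above the mean inhibition of all tested compounds plus 3 SD, cut at about 28% in these data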
HUVEC prolif 384: inhibitors of HUVEC proliferation, primary screen, cell-based, 384-well. CellTiter-Glo luminescence, 72 h; stronger effect = lower value. viability, % at 10 µM (by protocol). actives 1.1% (n = 86,000);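 active = viability at or below 30%; inactive = viability above 30%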;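 note: 100% = median luminescence of DMSO-only cell control wells on each plate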
* = called active by the depositor; . = not tested or not shown.

SMILES	H69AR inhibit	Lung fibro prol	Jurkat viability	HUVEC prolif 384
COc1ccccc1-c1cc(C(=O)Nc2cc(C)nn2-c2ccccc2)no1	27.1*	67.6	89.2*	65.9
COc1cc(/C=N/N(C)c2ccccc2)cc(Cl)c1O	15.8*	84.8	.	36.1
CC(C)C(OC(=O)c1cccs1)C(=O)NCc1cccs1 (centres undefined)	89.8	101.4	-3.7	98.6
CCN(CC)CCNC(=O)C(C)c1nn(CC)c(=O)c2ccccc12 (centres undefined)	86.5	109.5	.	89.5
S=C(Nc1ccccc1)c1ccccn1	1.2*	96.0	.	93.0
CCOC(=O)NC(Nc1ccc(C)cn1)(C(F)(F)F)C(F)(F)F	96.4	96.2	12.4	90.4
Cc1ccc(-n2nnnc2SCC(=O)Nc2ccc3c(c2)COC3=O)cc1C	95.1	27.3*	12.5	89.5
CCC(=O)c1ccc(OCC(=O)Nc2nn3cnnc3s2)cc1	91.7	97.8	.	104.3
CCOC(=O)c1ccc(-n2[nH]c(-c3ccccc3)cc2=O)cc1	49.5	93.6	.	49.2
O=S1(=O)C=C(Sc2nc3cc(Cl)ccc3o2)c2ccccc21	.	.	99.4*	.
CCOC(=O)C1=C(C)NC(=O)NC1/C(C)=C/c1ccccc1 (centres undefined)	95.1	91.9	-0.4	86.8
Cc1c(C(=O)NCCc2ccccc2)oc2ccc(S(=O)(=O)N3CCOCC3)cc12	68.5	97.8	.	89.9
COc1ccc(NC(=O)c2cc(-c3cc(C)cc(C)c3O)n[nH]2)cc1Cl	21.1*	97.3	-2.8	43.5
O=C(OCC(=O)N1CCN(C(=O)c2ccco2)CC1)c1ccccc1OCc1ccc(Cl)cc1	67.5	94.2	-10.8	92.0
CCNc1ccc(Br)cc(C(=O)/C=C/c2c(Cl)cccc2Cl)c1=O	2.0*	62.7	.	7.9*
Cc1noc(C)c1S(=O)(=O)N(CCc1ccccc1)Cc1ccccc1	75.3	92.8	9.4	86.4
Cc1cc(NC(=O)C2COc3ccccc3O2)no1 (centres undefined)	97.5	105.8	0.1	93.8
CCOC(=O)Cc1csc(SCc2nc3ccccc3c(=O)[nH]2)n1	86.5	94.6	3.5	95.5
CCCn1c(NC(=O)c2ccccc2)nc2ccccc21	30.9*	71.4	22.1	85.8
CC(C)CCn1c(N)c(S(=O)(=O)c2cccs2)c2nc3ccccc3nc21	39.7*	84.2	-9.4	74.2
Clc1ccc(OCc2nc(-c3ccccn3)n[nH]2)cc1	2.2*	81.9	-3.6	57.9
CCOC(=O)c1ccc(NC(=O)c2ccc(CN3CCOCC3)cc2)cc1	87.5	95.2	52.8*	90.2
CCCc1nccn1S(=O)(=O)c1cc(OC)ccc1OC	92.7	103.2	.	98.4
O=C(CSc1nc2c(c(C(F)(F)F)n1)CCc1ccccc1-2)NCc1ccco1	30.2*	107.7	6.9	75.0
O=C(CN1C(=O)c2ccccc2S1(=O)=O)N1CCc2ccccc2C1	85.3	93.9	-4.8	104.1
SMILES	H69AR inhibit	Lung fibro prol	Jurkat viability	HUVEC prolif 384
C=CCc1ccc(OCC(O)CN2CCC(Cc3ccccc3)CC2)c(OC)c1 (centres undefined)	21.3*	85.1	.	13.6*
COc1cc(Nc2ccc(C)cc2)c([N+](=O)[O-])nc1[N+](=O)[O-]	6.2*	38.8*	.	41.8
Cc1c(NC(=O)CSc2nc3ccccc3s2)c(=O)n(-c2ccccc2)n1C	94.7	100.0	.	114.3
CCOC(=O)C1=C(c2ccccc2)O/C(=C(\C(=O)OC)C(F)(F)F)S1	67.4	94.4	.	95.2
CCOC(=O)N1CCN(C(=O)c2ccc3c(c2)sc2nc(-c4ccc(OC)cc4)cn23)CC1	.	.	-3.2	.
Cc1ccc(OCCn2cc(Br)c(=O)[nH]c2=O)cc1	93.9	96.0	.	105.8
O=C(Cc1cn2ccsc2n1)Nc1nc2c(s1)CN(Cc1ccccc1)CC2	90.9	95.7	-5.8	89.3
COc1ccc(/C=N/Nc2ccc([N+](=O)[O-])cc2)cc1Cn1cc([N+](=O)[O-])cn1	13.7*	92.0	.	47.6
COc1cc2c(cc1OC)CN(S(=O)(=O)c1ccc3c(c1)OCCO3)CC2	94.2	95.3	6.8	98.5
COc1ccc(OCCSc2nnc(C)n2-c2ccccc2)cc1	32.3*	100.5	.	86.1
O=C(CCC1CCCC1)N1CCN(C(=O)c2cccnc2)CC1	98.1	99.6	2.5	95.8
CCOC(=O)CN1C(=O)C(O)(CC(=O)c2ccc3c(c2)CCCC3)c2ccccc21 (centres undefined)	81.7	94.2	.	87.2
c1ccc(-c2nc(NCc3ccco3)c3ccccc3n2)nc1	16.0*	55.4	15.6	48.4
CCCn1c(NC(=O)C2CCN(S(=O)(=O)c3cccs3)CC2)nc2ccccc21	38.5*	65.0	83.5*	72.4
Cc1ccc(Cn2ccc(=O)c(OCc3c(Cl)cccc3Cl)c2C)cc1	25.0*	85.5	.	72.5
O=C(Nc1ccc(-c2noc(-c3cccs3)n2)cc1)c1cccnc1	10.3*	101.1	7.6	51.5
Cc1cc2oc(=O)cc(CN3CCN(C/C=C/c4ccccc4)CC3)c2cc1O	.	.	10.8	.
CC(C)CCN(C(=O)CNC(=O)c1ccco1)C(C(=O)NC1CCCCC1)c1ccco1 (centres undefined)	80.6	100.2	-13.8	101.3
Clc1ccc(-n2nnnc2SCc2c(-c3ccccc3)nc3sccn23)cc1	88.3	93.9	-0.4	117.6
Cn1c(=O)c2c(SCC(=O)NCC3CCCO3)nc(-c3cccs3)nc2n(C)c1=O (centres undefined)	28.8*	95.6	10.1	89.4
O=C(CSc1nc(-c2ccncc2)nn1CC(=O)N1CCCCC1)NC1CCCC1	82.2	94.0	.	96.4
CC(C)Cn1c(C(C)C)nc([N+](=O)[O-])c1Sc1ccc(Cl)cn1	18.8*	55.3	.	77.6
CCOc1ccc2nc(NC(=O)C3CCCN(S(=O)(=O)c4cccs4)C3)sc2c1 (centres undefined)	51.5	100.6	4.6	66.7
Cc1cccc(-c2nc(CN3CCCC(C(=O)NC4CCCCC4)C3)c(C)o2)c1 (centres undefined)	38.6*	108.5	-1.6	60.4
O=C(Cn1nnc(-c2ccccc2NC(=O)c2cccs2)n1)Nc1ccccc1	15.0*	86.3	-1.8	59.3
SMILES	H69AR inhibit	Lung fibro prol	Jurkat viability	HUVEC prolif 384
Clc1cccc(-c2cc3nc4c(c(N5CCNCC5)n3n2)CCCC4)c1	1.9*	1.9*	.	1.1*
CCOc1cc2[nH]c(=O)n(CC3CCC(C(=O)NC4CCCCC4)CC3)c(=O)c2cc1OCC (centres undefined)	90.4	100.4	4.8	29.8*
COc1ccc(N(C(=O)c2ccco2)S(=O)(=O)c2cc(Cl)c(Cl)cc2Cl)cc1	19.9*	97.0	.	68.5
COCCn1nnnc1C(c1cccc(C#N)c1)N1CCCCCC1 (centres undefined)	80.8	98.1	-2.1	96.7
COc1ccc(-c2nnn(CC(=O)NCc3ccccc3)n2)cc1OC	95.1	92.0	.	98.8
COC(=O)C(NC(=O)c1ccc(Cl)cc1)(Nc1nc(C)cs1)C(F)(F)F (centres undefined)	89.0	100.3	.	97.8
CC(=O)Nc1nnc(SCc2ccccc2F)s1	91.2	100.5	.	91.3
Cc1cccc(-c2nc(CSCC(=O)N3CCN(Cc4ccc5c(c4)OCO5)CC3)c(C)o2)c1	33.3*	94.7	6.4	88.0
